≈ marks a conversion by molar mass, not a printed value.
Assays:
Type in all cases: functional, Salmonella enterica subsp. enterica serovar Typhimurium
Salmonella typhimurium [1] = experiment: Antimicrobial activity against Salmonella enterica serovar Typhimurium S21 acrAB::Kan
Outline: (§1)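 MICs by automated broth microdilution panels, interpreted to CLSI broth microdilution standards. Ciprofloxacin additionally tested by agar dilution across 0.0075 to 128 μg/ml. Quality control strains: E. coli ATCC 25922 and 35218, Enterococcus faecalis ATCC 29212, S. aureus ATCC 29213, P. aeruginosa ATCC 27853. Test strains are kanamycin-marked deletion mutants of ground-beef isolate S21.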

Salmonella typhimurium [2] = experiment: Antimicrobial activity against Salmonella enterica serovar Typhimurium CHS14 with GyrA D87G mutation
Outline: (§2)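 MICs measured by broth microdilution on the Sensititre automated system and interpreted by CLSI broth microdilution standards. Ciprofloxacin was also tested by agar dilution, widening the range to 0.0075–128 μg/ml. Quality control strains were E. coli ATCC 25922 and 35218, E. faecalis ATCC 29212, S. aureus ATCC 29213 and P. aeruginosa ATCC 27853.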

Salmonella typhimurium [3] = experiment: Antimicrobial activity against Salmonella enterica serovar Typhimurium CHS18 with GyrA S38F mutation; outline: as §2
Salmonella typhimurium [4] = experiment: Antimicrobial activity against Salmonella enterica serovar Typhimurium CHS14 gyrA+ with GyrA D87G mutation; outline: as §2
Salmonella typhimurium [5] = experiment: Antimicrobial activity against Salmonella enterica serovar Typhimurium CHS18 gyrA+ with GyrA S38F mutation; outline: as §2
Salmonella typhimurium [6] = experiment: Antimicrobial activity against Salmonella enterica serovar Typhimurium S21; outline: as §2
Salmonella typhimurium [7] = experiment: Antimicrobial activity against Salmonella enterica serovar Typhimurium CHS38 with GyrA D87G mutation; outline: as §2
Salmonella typhimurium [8] = experiment: Antimicrobial activity against Salmonella enterica serovar Typhimurium CHS18 acrAB::Kan with GyrA S38F mutation; outline: as §2
Salmonella typhimurium [9] = experiment: Antimicrobial activity against Salmonella enterica serovar Typhimurium CS1 gyrA+ with GyrA S83F, D87N, ParC S80I mutation; outline: as §2
Salmonella typhimurium [10] = experiment: Antimicrobial activity against Salmonella enterica serovar Typhimurium CS3 acrAB::Kan with GyrA S83F, D87N, ParC S80I mutation; outline: as §2
Salmonella typhimurium [11] = experiment: Antimicrobial activity against Salmonella enterica serovar Typhimurium CHS14 tolC::Kan with GyrA D87G mutant; outline: as §2
Salmonella typhimurium [12] = experiment: Antimicrobial activity against Salmonella enterica serovar Typhimurium CS3 with GyrA S83F, D87N, ParC S80I mutation; outline: as §2
Salmonella typhimurium [13] = experiment: Antimicrobial activity against Salmonella enterica serovar Typhimurium CHS38 gyrA+ with GyrA D87G mutation; outline: as §2
Salmonella typhimurium [14] = experiment: Antimicrobial activity against Salmonella enterica serovar Typhimurium CS9 gyrA+ with GyrA S83F, D87N, ParC S80I mutation; outline: as §2
Salmonella typhimurium [15] = experiment: Antimicrobial activity against Salmonella enterica serovar Typhimurium CS9 tolC::Kan with GyrA S83F, D87N, ParC S80I mutation; outline: as §2
Salmonella typhimurium [16] = experiment: Antimicrobial activity against Salmonella enterica serovar Typhimurium S21 gyrA+; outline: as §2
Salmonella typhimurium [17] = experiment: Antimicrobial activity against Salmonella enterica serovar Typhimurium CHS14 acrAB::Kan with GyrA D87G mutation; outline: as §2
Salmonella typhimurium [18] = experiment: Antimicrobial activity against Salmonella enterica serovar Typhimurium CS1 tolC::Kan with GyrA S83F, D87N, ParC S80I mutation; outline: as §2
Salmonella typhimurium [19] = experiment: Antimicrobial activity against Salmonella enterica serovar Typhimurium CHS38 tolC::Kan with GyrA D87G mutation; outline: as §2
Salmonella typhimurium [20] = experiment: Antimicrobial activity against Salmonella enterica serovar Typhimurium CS3 gyrA+ with GyrA S83F, D87N, ParC S80I mutation; outline: as §2
Salmonella typhimurium [21] = experiment: Antimicrobial activity against Salmonella enterica serovar Typhimurium S21 tolC::Kan; outline: as §1
Salmonella typhimurium [22] = experiment: Antimicrobial activity against Salmonella enterica serovar Typhimurium CHS18 tolC::Kan with GyrA S38F mutation; outline: as §2
Salmonella typhimurium [23] = experiment: Antimicrobial activity against Salmonella enterica serovar Typhimurium CHS38 acrAB::Kan with GyrA D87G mutation; outline: as §2
Salmonella typhimurium [24] = experiment: Antimicrobial activity against Salmonella enterica serovar Typhimurium CS3 tolC::Kan with GyrA S83F, D87N, parC S80I mutation; outline: as §2
Salmonella typhimurium [25] = experiment: Antimicrobial activity against Salmonella enterica serovar Typhimurium CS1 acrAB::Kan with GyrA S83F, D87N, ParC S80I mutation; outline: as §2
Salmonella typhimurium [26] = experiment: Antimicrobial activity against Salmonella enterica serovar Typhimurium CS9 acrAB::Kan with GyrA S83F, D87N, ParC S80I mutation; outline: as §2
Salmonella typhimurium [27] = experiment: Antimicrobial activity against Salmonella enterica serovar Typhimurium CS1 with GyrA S83F, D87N, ParC S80I mutation; outline: as §2
Salmonella typhimurium [28] = experiment: Antimicrobial activity against Salmonella enterica serovar Typhimurium CS9 with GyrA S83F, D87N, ParC S80I mutation; outline: as §2
Salmonella typhimurium [29] = experiment: Antimicrobial activity against Salmonella enterica serovar Typhimurium S21-1 gyrA+; outline: as §2

CC1(C)S[C@@H]2[C@H](NC(=O)[C@H](N)c3ccccc3)C(=O)N2[C@H]1C(=O)O [AMPICILLIN]
MIC (Salmonella typhimurium [1]): < 1 µg/mL
MIC (Salmonella typhimurium [2]): < 1 µg/mL
MIC (Salmonella typhimurium [3]): 2 µg/mL (≈ 5.72 µM)
MIC (Salmonella typhimurium [4]): < 1 µg/mL
MIC (Salmonella typhimurium [5]): 2 µg/mL (≈ 5.72 µM)
MIC (Salmonella typhimurium [6]): 2 µg/mL (≈ 5.72 µM)
MIC (Salmonella typhimurium [7]): > 32 µg/mL
MIC (Salmonella typhimurium [8]): 1 µg/mL (≈ 2.86 µM)
MIC (Salmonella typhimurium [9]): > 32 µg/mL
MIC (Salmonella typhimurium [10]): > 32 µg/mL
MIC (Salmonella typhimurium [11]): < 1 µg/mL
MIC (Salmonella typhimurium [12]): > 32 µg/mL
MIC (Salmonella typhimurium [13]): > 32 µg/mL
MIC (Salmonella typhimurium [14]): > 32 µg/mL
MIC (Salmonella typhimurium [15]): > 32 µg/mL
MIC (Salmonella typhimurium [16]): 2 µg/mL (≈ 5.72 µM)
MIC (Salmonella typhimurium [17]): < 1 µg/mL
MIC (Salmonella typhimurium [18]): > 32 µg/mL
MIC (Salmonella typhimurium [19]): > 32 µg/mL
MIC (Salmonella typhimurium [20]): > 32 µg/mL
MIC (Salmonella typhimurium [21]): < 1 µg/mL
MIC (Salmonella typhimurium [22]): 1 µg/mL (≈ 2.86 µM)
MIC (Salmonella typhimurium [23]): > 32 µg/mL
MIC (Salmonella typhimurium [24]): > 32 µg/mL
MIC (Salmonella typhimurium [25]): > 32 µg/mL
MIC (Salmonella typhimurium [26]): > 32 µg/mL
MIC (Salmonella typhimurium [27]): > 32 µg/mL
MIC (Salmonella typhimurium [28]): > 32 µg/mL
MIC (Salmonella typhimurium [29]): > 32 µg/mL

Source: ChEMBL document CHEMBL1142136, “Contribution of target gene mutations and efflux to decreased susceptibility of Salmonella enterica serovar typhimurium to fluoroquinolones and other antimicrobials” (2007)
